According to PMC12217349 (Scientific Reports, 2025):

Experiments:
[1] = test system: myocardial infarction (MI) mouse model; experiment: Myocardial infarction; format: in vivo, Male C57BL/6J mice; settings: MI mice; daily oral gavage 28 days; SNT-5382 14 mg/kg, losartan 15 mg/kg
Procedure, shortened: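 Male C57BL/6J mice, 10–11 weeks, were anaesthetised with ketamine 100 mg/kg and xylazine 10 mg/kg under ventilation. The left coronary artery was permanently ligated; shams had no occlusion. Mice with fractional shortening of 10–40% at 24 h were included. Daily oral gavage for 4 weeks: test compound 14 mg/kg (free base), losartan 15 mg/kg or water vehicle; blinded.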

[2] = test system: bone marrow collagen fibrosis; settings: myelofibrosis patients treated for 9 months; cited from earlier work
LOXL2 = settings: cited from earlier work

CCCCc1nc(Cl)c(CO)n1Cc1ccc(-c2ccccc2-c2nn[nH]n2)cc1 [losartan, Losartan]
hypertrophy: left ventricular end-systolic diameter (LVESD) [1]: no significant effect

NCc1cc(Oc2cccc(C(=O)N3C[C@@H](O)[C@H](F)C3)c2)nc(C(F)(F)F)c1 [GB2064]
patients with reduced bone marrow collagen fibrosis grade [2]: 60%

B1: simtuzumab: an allosteric LOXL2 selective antibody (antibody, chains of the INN, looked up, V domains shown)
VH: QVQLVQSGAEVKKPGASVKVSCKASGYAFTYYLIEWVRQAPGQGLEWIGVINPGSGGTNYNEKFKGRATITADKSTSTAYMELSSLRSEDTAVYFCARNWMNFDYWGQGTTVTVSS
VL: DIVMTQTPLSLSVTPGQPASISCRSSKSLLHSNGNTYLYWFLQKPGQSPQFLIYRMSNLASGVPDRFSGSGSGTDFTLKISRVEAEDVGVYYCMQHLEYPYTFGGGTKVEIK
inhibition of LOXL2 enzymatic activity (LOXL2): did not inhibit the enzymatic activity of LOXL2
